# Sampled rows, rich in hits. Any-hit rate of the full collection: about 2.3%.
# Insulin prom up: MIN6 insulin promoter up-regulation. MIN6 insulin promoter-GFP reporter, high-content imaging; active compounds read high. z-score at 5 µM. 190,000 tested, 0.3% active;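 active = z-score above 3 at 5 µM with at least 500 cells counted in the well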
# ABCG2 block: human ABCG2 inhibition, ABCB1 as counter-screen; Q9UNQ0; IgMXP3 cells, JC-1 efflux, flow cytometry; inhibition, % at 6.6 µM; 190,000 tested, 0.1% active; AID 1325;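 active = inhibition above 80%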;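 note: 0% = DMSO and 100% = nicardipine control wells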
#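 Read-out basis: Efflux inhibition in percent versus controls | Test system: ABCG2 IgMXP3 and barcoded ABCB1 CCRF-Adr cell mix | Quantity: 3 million cells/mL in well | Schedule: 10 min at 25 °C | Control set: Nicardipine as high control, DMSO as low control | Reagent: JC-1 as fluorescent efflux pump substrate | Signal: Flow cytometry of retained JC-1 fluorescence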
# ABCB1 inh: human ABCB1 inhibition, ABCG2 as counter-screen; 190,000 tested, 0.067% active; inhibition, % at 6.6 µM; AID 1326; CCRF-Adr cells, JC-1 efflux, flow cytometry; in the data active = inhibition above about 40%;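 note: 0% = vehicle and 100% = reference inhibitor; higher value means more JC-1 retained so stronger ABCB1 efflux block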
# Target sequence (P08183 whole entry, looked up): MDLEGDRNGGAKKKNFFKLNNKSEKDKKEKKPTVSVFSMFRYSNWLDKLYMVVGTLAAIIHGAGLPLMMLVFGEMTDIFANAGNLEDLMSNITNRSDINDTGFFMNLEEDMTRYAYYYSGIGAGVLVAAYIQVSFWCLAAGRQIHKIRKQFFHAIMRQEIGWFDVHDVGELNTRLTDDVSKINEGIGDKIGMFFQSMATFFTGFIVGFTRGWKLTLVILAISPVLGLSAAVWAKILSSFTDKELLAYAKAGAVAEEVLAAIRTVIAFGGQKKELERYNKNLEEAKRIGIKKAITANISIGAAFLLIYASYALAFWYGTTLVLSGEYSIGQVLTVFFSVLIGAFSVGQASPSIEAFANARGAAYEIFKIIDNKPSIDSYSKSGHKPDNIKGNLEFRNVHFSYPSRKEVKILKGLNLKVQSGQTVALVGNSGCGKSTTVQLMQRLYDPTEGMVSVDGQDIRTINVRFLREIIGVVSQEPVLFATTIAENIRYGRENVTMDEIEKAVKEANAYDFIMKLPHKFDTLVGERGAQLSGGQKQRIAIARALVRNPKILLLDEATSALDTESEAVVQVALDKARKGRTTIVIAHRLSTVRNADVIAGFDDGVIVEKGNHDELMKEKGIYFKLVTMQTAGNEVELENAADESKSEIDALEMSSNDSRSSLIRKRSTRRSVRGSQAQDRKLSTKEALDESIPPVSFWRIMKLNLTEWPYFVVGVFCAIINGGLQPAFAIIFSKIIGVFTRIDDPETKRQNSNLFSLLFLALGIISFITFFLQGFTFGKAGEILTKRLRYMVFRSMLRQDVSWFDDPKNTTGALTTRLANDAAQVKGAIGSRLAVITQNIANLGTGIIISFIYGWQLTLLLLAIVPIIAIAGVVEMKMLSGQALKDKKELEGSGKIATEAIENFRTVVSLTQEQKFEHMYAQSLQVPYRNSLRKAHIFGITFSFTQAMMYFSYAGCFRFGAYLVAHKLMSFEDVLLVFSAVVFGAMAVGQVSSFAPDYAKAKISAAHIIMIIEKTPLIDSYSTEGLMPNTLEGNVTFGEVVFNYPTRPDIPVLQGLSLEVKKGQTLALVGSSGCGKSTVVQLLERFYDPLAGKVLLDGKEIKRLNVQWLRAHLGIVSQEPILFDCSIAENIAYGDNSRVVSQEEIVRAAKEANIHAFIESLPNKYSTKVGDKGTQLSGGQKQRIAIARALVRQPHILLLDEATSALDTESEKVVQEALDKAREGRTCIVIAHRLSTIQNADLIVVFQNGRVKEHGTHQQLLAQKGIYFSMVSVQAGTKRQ
# Autophagy mod: modulators of autophagy. MEF GFP-LC3 puncta imaging; test concentration mostly 10 µM. calls only at 10 µM (by protocol). 190,000 tested, 0.98% active;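 active = percentage of spot-positive cells more than 3 SD above its plate mean, without a fluorescence outlier flag or 80% toxicity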;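 note: spot-positive cell cutoff set from DMSO-treated cells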
# ROMK primary: modulates human ROMK potassium channel activity | Tet-inducible ROMK, thallium flux fluorescence; actives lie on both sides | B-score at 10 µM | AID 1918 | 130,000 tested, 2% active | P48048;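 active = signal ratio slope over the read window, or its plate-corrected B-score, at least 3 SD from the plate mean, either direction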;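 note: B-score of the F/F0 ratio slope over 7 to 12 s after thallium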
# SDO1 yeast rescue: restores growth of sdo1-depleted yeast; S. cerevisiae sdo1-depleted JHY4D growth rescue, OD600 30 h; active compounds read high; pdr5 snq2 efflux-pump mutant strain; z-score at 10 µM; 140,000 tested, 0.21% active;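 active = z-score above 3 at both the 24 hr and the 30 hr optical density reads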;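 note: z-score against mean and SD of all compound wells on the same plate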
# Starred values were filed as active, the others as inactive; i = inactive; / = no result given; + = active, no number.
SMILES,Insulin prom up,ABCG2 block,ABCB1 inh,Autophagy mod,ROMK primary,SDO1 yeast rescue
COc1ccc(N(CCCN2C(=O)c3cccc4cccc(c34)C2=O)C(=O)c2ccncc2)cc1,-0.72,2.4,1.7,i,-0.729,/
O=C(CSc1nnc(-c2ccncc2)n1Cc1ccco1)Nc1nc(-c2ccccc2)cs1,-0.38,3.5,1.0,+,-2.18,-0.99
COc1cc(C2=NOC(C(=O)NCc3ccco3)C2)cc(OC)c1OC (stereo not drawn),-0.76,1.6,-2.1,i,-0.0445,-0.06
CSc1ccccc1NC(=S)N/N=C/c1cccn1Cc1ccc(F)cc1,-1.05,-0.4,0.0,i,-1.08,/
Cn1c(-c2c(N)n(C3CCCC3)c3nc4ccccc4nc23)nc2ccccc21,0.13,2.4,0.9,+,/,-2.55
Cc1ccc(C2(C(F)(F)F)N=C3Sc4cc(C)ccc4N3C(=O)N2)cc1 (stereo not drawn),3.48*,-5.5,-0.6,i,/,0.57
COc1cccc(C(=O)CN2C(=O)C(C)(C)Oc3ccc(C(=O)N4CCCCCC4)cc32)c1,3.58*,4.0,1.5,i,/,-0.02
NNC(=O)c1ccc(Cn2cccn2)o1,-0.05,/,/,/,/,/
O=C(COc1ccc(Br)cc1)Nc1ccc(Cc2ccncc2)cc1,0.79,4.9,0.6,i,-0.0543,/
CCOc1ccc(CN2CCN(CC(O)Cn3c4ccccc4c4ccccc43)CC2)cc1 (stereo not drawn),-1,2.4,1.0,+,-1.55,-2.14
CN(Cc1ccccc1)c1nc2nonc2nc1N1CCCC(CN2CCCC2=O)C1 (stereo not drawn),0.47,/,/,/,/,/
Cc1cccc(-c2ncc(CN3CCCC(CO)(Cc4ccccc4C)C3)cn2)c1 (stereo not drawn),3.13*,3.5,1.0,i,0.618,/
COc1cc(C(=O)NCCCNc2nc3cc(C)cc(C)c3cc2C#N)cc(OC)c1OC,-0.81,2.4,1.1,i,/,0.07
COc1ccc(-n2c(N3CCN(C)CC3)nc3sc4c(c3c2=O)CCCCC4)cc1,/,15.0,5.8,+,/,-0.93
CC(=O)NCCn1c(SCc2cccc([N+](=O)[O-])c2)nc2ccccc2c1=O,-0.83,13.9,2.5,i,-0.081,/
CCCCC1=CC2=C(c3ccco3)C(=O)C(C)(OC(=O)c3ccc(OC)cc3)C(=O)C2=CN1CC(C)C (stereo not drawn),4.34*,/,/,/,/,/
Cc1nc(NS(=O)(=O)c2ccccc2)sc1C(=O)N/N=C/c1ccccc1,-0.29,/,/,/,/,/
O=c1/c(=C/c2ccc(O)c([N+](=O)[O-])c2)sc2nc3ccccc3n12,-0.14,1.1,-0.1,i,1.05,/
Cc1cccc(N2CCN(Cc3nc(-c4cccc(Oc5ccccc5)c4)oc3C)CC2)n1,0.01,1.7,1.4,+,0.34,/
Cc1cccc(CC2S/C(=N/c3ccccn3)NC2=O)c1 (stereo not drawn),0.18,2.2,1.1,+,-1.51,-0.68
CC(C)OC(=O)c1ccc(NC(=O)c2ccccc2)cc1,/,18.7,0.4,+,-0.499,1.4
COc1ccc(C2=NC(=O)/C(=C\c3cc(OC)c(OC)c(OC)c3)O2)cc1,3.04*,-0.2,0.0,i,-0.541,1.63
CC1(C)CC(=O)C2=C(C1)OC1=C(C(=O)CC(C)(C)C1)C2c1ccc(O)cc1O,0.6,-6.4,-1.0,i,-8*,-0.07
COc1ccc(OC)c(C2=NOC(C(=O)NCC3CCCO3)C2)c1 (stereo not drawn),3.67*,0.4,0.1,i,0.272,0.29
O=C(Nc1ccccc1)Oc1cccc(Br)c1,0.04,/,/,/,/,/
SMILES,Insulin prom up,ABCG2 block,ABCB1 inh,Autophagy mod,ROMK primary,SDO1 yeast rescue
Cc1cc(C)nc(SCc2ccc(C(=O)N/N=C3\CCCC(=O)C3)cc2)n1,0.78,0.8,0.2,i,0.0739,/
COC(=O)c1ccccc1N1CCS(=O)(=O)CC1,/,4.5,0.5,i,0.547,/
CCC(=O)NC(=S)Nc1cccc(NC(=O)c2ccccc2)c1,1.17,17.9,1.5,+,/,/
COCCNC(=O)c1c(NC(=O)c2nc(SC)ncc2Cl)sc2c1CCCC2,0.42,37.7,2.2,+,/,0.86
COc1cc(CC2COC(c3ccc(O)c(OC)c3)C2COC(C)=O)ccc1O (stereo not drawn),0,/,/,/,/,/
COc1ccccc1Oc1ccc(S(=O)(=O)N2CCCC2)cc1,1.04,0.8,0.2,i,/,-0.74
O=C(CSc1cccc[n+]1[O-])Nc1c(Br)cc([N+](=O)[O-])cc1Br,-1.25,0.2,0.3,i,0.922,/
Cc1cnc(NC(=O)CN2CCN(c3ccccn3)CC2)s1,3.14*,0.7,0.2,i,/,0.3
COc1cc(OC)cc(C(=O)NNC(=S)Nc2ccc(S(N)(=O)=O)cc2)c1,1.59,0.6,-0.1,i,-0.628,/
O=[N+]([O-])c1ccc(OCC(O)CNC2CCCC2)cc1 (stereo not drawn),-0.73,/,/,/,/,/
CCOC(=O)CC1C(=O)NCCN1Cc1cccs1 (stereo not drawn),0.68,3.2,0.6,i,0.0124,/
Cc1ccc(N2CC(O)=C(c3nc4ccccc4c(=O)[nH]3)C2=N)cc1C,1.38,33.5,0.0,+,/,/
CCc1ccc(NC(=O)CS(=O)CC(=O)NC(C)CCc2ccco2)cc1 (stereo not drawn),/,0.1,0.0,+,-0.0119,1.02
CCSc1nnc(NC(=O)C(C(F)(F)F)C(F)(F)F)s1,-0.3,1.4,0.3,i,-0.0296,1.5
COC(=O)c1c(NC(=O)COC(=O)[C@@H](NS(=O)(=O)c2cccc(Cl)c2)C(C)C)sc2c1CCC2,-0.78,15.0,2.8,+,-0.0281,0.37
O=c1c2ccccc2n(CC(O)CN2CCCCC2)c2ccccc12 (stereo not drawn),0.07,/,/,/,-0.0249,/
COc1ccc(-c2cc(C(F)(F)F)n3nc(C(=O)NCc4ccco4)cc3n2)cc1,0.03,1.8,0.8,+,/,-0.18
CSc1nc(-c2ccco2)nn1C(=O)Cc1ccccc1,0.26,21.2,1.3,+,/,0.99
Cc1ccc(S(=O)(=O)N2CCCCC2)cc1NC(=O)COC(=O)Cc1ccc(Cl)cc1,/,-3.5,-0.5,i,-2.25,-0.52
CCCN(CCC)CC(O)Cn1cc(/C=C/C(=O)c2cccs2)c2ccccc21 (stereo not drawn),1,0.8,3.5,i,/,-1.09
CCCCN(C)CCNC(=O)c1nn(-c2ccc(OC)cc2)c(=O)c2c1c1ccccc1n2C,/,11.8,25.6,+,-0.388,/
CC(=O)Nc1ccc(Nc2cc(C)nc3c(-c4ccccc4)cnn23)cc1,-0.42,3.5,1.0,i,/,-2.05
